{"source": "ChEMBL document CHEMBL2069230", "about": "“Synthesis, biological evaluation, and docking studies of 3-(substituted)-aryl-5-(9-methyl-3-carbazole)-1H-2-pyrazolines as potent anti-inflammatory and antioxidant agents” (Bioorg Med Chem Lett, 2012)", "key": {"[1]": {"target": "Prostaglandin G/H synthase 1 (Homo sapiens) (UniProt P23219)", "sequence (P23219 whole entry)": "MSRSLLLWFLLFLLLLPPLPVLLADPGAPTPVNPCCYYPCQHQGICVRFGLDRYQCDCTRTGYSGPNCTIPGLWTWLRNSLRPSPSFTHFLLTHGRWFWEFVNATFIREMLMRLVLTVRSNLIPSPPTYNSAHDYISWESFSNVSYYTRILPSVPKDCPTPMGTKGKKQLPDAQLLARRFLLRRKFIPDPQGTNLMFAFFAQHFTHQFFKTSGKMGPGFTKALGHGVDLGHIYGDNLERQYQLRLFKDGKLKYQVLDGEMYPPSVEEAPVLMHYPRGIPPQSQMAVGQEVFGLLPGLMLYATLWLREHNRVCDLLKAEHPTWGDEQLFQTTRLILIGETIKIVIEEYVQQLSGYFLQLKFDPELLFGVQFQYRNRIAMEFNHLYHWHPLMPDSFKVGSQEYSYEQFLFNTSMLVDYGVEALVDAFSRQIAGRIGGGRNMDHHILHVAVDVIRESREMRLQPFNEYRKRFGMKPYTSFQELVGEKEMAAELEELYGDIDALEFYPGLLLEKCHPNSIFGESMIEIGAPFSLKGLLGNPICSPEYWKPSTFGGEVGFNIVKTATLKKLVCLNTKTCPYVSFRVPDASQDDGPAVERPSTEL", "assay": "Inhibition of COX1 peroxidase activity assessed as formation of TMPD at 100 uM by colorimetric analysis", "how_it_was_run": "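COX-1 peroxidase activity: assay buffer, heme and enzyme with sample (0.1 mM); oxidized TMPD appearance monitored colorimetrically at 590 nm.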"}, "Homo sapiens": {"species": "Homo sapiens", "assay": "Selectivity ratio of inhibition of COX2 to inhibition of COX1"}, "[2]": {"tested_on": "Radical scavenging activity", "assay": "Antioxidant activity assessed as DPPH radical scavenging activity at 100 uM after 20 mins by spectrophotometry", "format": "functional", "how_it_was_run": "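Test solution (0.1 mM) mixed with an equal quantity of 0.1 mM DPPH in ethanol; 20 min at room temperature, then DPPH reduction read as absorbance at 517 nm. Ascorbic acid (0.1 mM) as reference.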"}, "[3]": {"assay": "Antioxidant activity assessed as superoxide radical scavenging activity at 100 uM after 5 mins by NBT reduction assay", "format": "functional", "how_it_was_run": "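Superoxide generated in Tris-HCl (100 mM, pH 7.4) with NBT (300 µM), NADH (936 µM) and sample (0.1 mM); NBT reduction read after 5 min at room temperature as absorbance at 560 nm. Ascorbic acid (0.1 mM) reference.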"}, "[4]": {"assay": "Antioxidant activity assessed as H2O2-induced hydroxyl radical scavenging activity at 100 uM after 5 mins by spectrophotometry", "format": "functional", "how_it_was_run": "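Mixture of FeCl2 (1 mM), 1,10-phenanthroline (1 mM), phosphate buffer (0.2 M, pH 7.8), H2O2 (0.17 M) and sample (0.1 mM); reaction started with H2O2, 5 min at room temperature, absorbance at 560 nm. Ascorbic acid (0.1 mM) reference.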"}, "Mus musculus [5]": {"tested_on": "Mus musculus", "assay": "Antiinflammatory activity in AKR mouse assessed as inhibition of carrageenan-induced paw edema at 0.01 mmol/kg dosed intradermally after 3.5 hrs relative to vehicle-treated control", "format": "functional", "how_it_was_run": "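Edema induced in right hind paw of AKR mice (both sexes, pregnant females excluded, fasted during experiment) by intradermal 0.05 mL of 2% carrageenin in water; 6–10 animals per group. Paw weight increase, injected vs uninjected paw, compared with water-treated controls as percent edema inhibition; experiments in duplicate, mean of two.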"}, "Mus musculus [6]": {"tested_on": "Mus musculus", "assay": "Toxicity in carrageenan-challenged AKR mouse up to 0.5 mmol/kg dosed intradermally", "format": "organism-based", "settings": "in vivo, other"}}}
{"molecule": "Cn1c2ccccc2c2cc(C3CC(c4ccccn4)=NN3)ccc21", "note": "(stereo unspecified)", "values": [{"measurement": "inhibition", "setting": "[1]", "value": 20.1, "unit": "%"}, {"measurement": "Selectivity ratio", "setting": "Homo sapiens", "value": 2.06}, {"measurement": "Activity", "setting": "[2]", "value": 72, "unit": "%"}, {"measurement": "Activity", "setting": "[3]", "value": 62.2, "unit": "%"}, {"measurement": "Activity", "setting": "[4]", "value": 54.8, "unit": "%"}]}
{"molecule": "Cn1c2ccccc2c2cc(C3CC(c4cc(Cl)ccc4Cl)=NN3)ccc21", "note": "(stereo unspecified)", "values": [{"measurement": "inhibition", "setting": "[1]", "value": 8.85, "unit": "%"}, {"measurement": "Selectivity ratio", "setting": "Homo sapiens", "value": 1.14}, {"measurement": "Activity", "setting": "[2]", "value": 91.7, "unit": "%"}, {"measurement": "Activity", "setting": "[3]", "value": 86.3, "unit": "%"}, {"measurement": "Activity", "setting": "[4]", "value": 78.6, "unit": "%"}]}
{"molecule": "COc1ccc(C2=NNC(c3ccc4c(c3)c3ccccc3n4C)C2)cc1", "note": "(stereo unspecified)", "values": [{"measurement": "inhibition", "setting": "[1]", "value": 20.6, "unit": "%"}, {"measurement": "Selectivity ratio", "setting": "Homo sapiens", "value": 4.06}, {"measurement": "inhibition in vivo at 10 µmol/kg", "setting": "Mus musculus [5]", "value": 51.4, "unit": "%"}, {"measurement": "Activity", "setting": "[2]", "value": 80.8, "unit": "%"}, {"measurement": "Activity", "setting": "[3]", "value": 56.2, "unit": "%"}, {"measurement": "Activity", "setting": "[4]", "value": 58.2, "unit": "%"}, {"measurement": "Activity", "setting": "Mus musculus [6]", "value": "Non-toxic"}]}
{"molecule": "Cn1c2ccccc2c2cc(C3CC(c4ccc(F)c(F)c4)=NN3)ccc21", "note": "(stereo unspecified)", "values": [{"measurement": "inhibition", "setting": "[1]", "value": 90.8, "unit": "%"}, {"measurement": "Selectivity ratio", "setting": "Homo sapiens", "value": 0.22}, {"measurement": "Activity", "setting": "[2]", "value": 79.8, "unit": "%"}, {"measurement": "Activity", "setting": "[3]", "value": 69.4, "unit": "%"}, {"measurement": "Activity", "setting": "[4]", "value": 63.2, "unit": "%"}]}
{"molecule": "COc1ccc(C2=NNC(c3ccc4c(c3)c3ccccc3n4C)C2)cc1OC", "note": "(stereo unspecified)", "values": [{"measurement": "inhibition", "setting": "[1]", "value": 24.1, "unit": "%"}, {"measurement": "Selectivity ratio", "setting": "Homo sapiens", "value": 3.66}, {"measurement": "inhibition in vivo at 10 µmol/kg", "setting": "Mus musculus [5]", "value": 60.3, "unit": "%"}, {"measurement": "Activity", "setting": "[2]", "value": 84, "unit": "%"}, {"measurement": "Activity", "setting": "[3]", "value": 69.4, "unit": "%"}, {"measurement": "Activity", "setting": "[4]", "value": 69.3, "unit": "%"}, {"measurement": "Activity", "setting": "Mus musculus [6]", "value": "Non-toxic"}]}
{"molecule": "Cn1c2ccccc2c2cc(C3CC(c4ccc(F)cc4)=NN3)ccc21", "note": "(stereo unspecified)", "values": [{"measurement": "inhibition", "setting": "[1]", "value": 46.2, "unit": "%"}, {"measurement": "Selectivity ratio", "setting": "Homo sapiens", "value": 0.49}, {"measurement": "Activity", "setting": "[2]", "value": 79.3, "unit": "%"}, {"measurement": "Activity", "setting": "[3]", "value": 45.6, "unit": "%"}, {"measurement": "Activity", "setting": "[4]", "value": 54.6, "unit": "%"}]}
{"molecule": "Cn1c2ccccc2c2cc(C3CC(c4ccccc4)=NN3)ccc21", "note": "(stereo unspecified)", "values": [{"measurement": "inhibition", "setting": "[1]", "value": 10.2, "unit": "%"}, {"measurement": "Selectivity ratio", "setting": "Homo sapiens", "value": 2.16}, {"measurement": "Activity", "setting": "[2]", "value": 79.9, "unit": "%"}, {"measurement": "Activity", "setting": "[3]", "value": 63.2, "unit": "%"}, {"measurement": "Activity", "setting": "[4]", "value": 63.5, "unit": "%"}]}
{"molecule": "Cn1c2ccccc2c2cc(C3CC(c4ccc(Cl)cc4)=NN3)ccc21", "note": "(stereo unspecified)", "values": [{"measurement": "inhibition", "setting": "[1]", "value": 10.2, "unit": "%"}, {"measurement": "Selectivity ratio", "setting": "Homo sapiens", "value": 1.24}, {"measurement": "Activity", "setting": "[2]", "value": 79.3, "unit": "%"}, {"measurement": "Activity", "setting": "[3]", "value": 62.4, "unit": "%"}, {"measurement": "Activity", "setting": "[4]", "value": 55, "unit": "%"}]}
{"molecule": "Cn1c2ccccc2c2cc(C3CC(c4ccc(Cl)cc4Cl)=NN3)ccc21", "note": "(stereo unspecified)", "values": [{"measurement": "inhibition", "setting": "[1]", "value": 24.1, "unit": "%"}, {"measurement": "Selectivity ratio", "setting": "Homo sapiens", "value": 1.68}, {"measurement": "Activity", "setting": "[2]", "value": 92.1, "unit": "%"}, {"measurement": "Activity", "setting": "[3]", "value": 81.7, "unit": "%"}, {"measurement": "Activity", "setting": "[4]", "value": 69.3, "unit": "%"}]}
{"molecule": "Cn1c2ccccc2c2cc(C3CC(c4ccc([N+](=O)[O-])cc4)=NN3)ccc21", "note": "(stereo unspecified)", "values": [{"measurement": "inhibition", "setting": "[1]", "value": 14.2, "unit": "%"}, {"measurement": "Selectivity ratio", "setting": "Homo sapiens", "value": 1.3}, {"measurement": "Activity", "setting": "[2]", "value": 81.1, "unit": "%"}, {"measurement": "Activity", "setting": "[3]", "value": 65.1, "unit": "%"}, {"measurement": "Activity", "setting": "[4]", "value": 64.8, "unit": "%"}]}
{"molecule": "Cn1c2ccccc2c2cc(C3CC(c4ccc(F)cc4F)=NN3)ccc21", "note": "(stereo unspecified)", "values": [{"measurement": "inhibition", "setting": "[1]", "value": 10.4, "unit": "%"}, {"measurement": "Selectivity ratio", "setting": "Homo sapiens", "value": 2.58}, {"measurement": "Activity", "setting": "[2]", "value": 83.8, "unit": "%"}, {"measurement": "Activity", "setting": "[3]", "value": 63.2, "unit": "%"}, {"measurement": "Activity", "setting": "[4]", "value": 60.2, "unit": "%"}]}
{"molecule": "Cn1c2ccccc2c2cc(C3CC(c4cccs4)=NN3)ccc21", "note": "(stereo unspecified)", "values": [{"measurement": "inhibition", "setting": "[1]", "value": 18.5, "unit": "%"}, {"measurement": "Selectivity ratio", "setting": "Homo sapiens", "value": 2.61}, {"measurement": "inhibition in vivo at 10 µmol/kg", "setting": "Mus musculus [5]", "value": 42.2, "unit": "%"}, {"measurement": "Activity", "setting": "[2]", "value": 85.3, "unit": "%"}, {"measurement": "Activity", "setting": "[3]", "value": 81.1, "unit": "%"}, {"measurement": "Activity", "setting": "[4]", "value": 63.1, "unit": "%"}, {"measurement": "Activity", "setting": "Mus musculus [6]", "value": "Non-toxic"}]}
{"molecule": "Cn1c2ccccc2c2cc(C3CC(c4ccc(Br)cc4)=NN3)ccc21", "note": "(stereo unspecified)", "values": [{"measurement": "inhibition", "setting": "[1]", "value": 87.4, "unit": "%"}, {"measurement": "Selectivity ratio", "setting": "Homo sapiens", "value": 1.02}, {"measurement": "Activity", "setting": "[2]", "value": 80.6, "unit": "%"}, {"measurement": "Activity", "setting": "[3]", "value": 56.2, "unit": "%"}, {"measurement": "Activity", "setting": "[4]", "value": 57.5, "unit": "%"}]}
{"molecule": "COc1cc(OC)c(C2=NNC(c3ccc4c(c3)c3ccccc3n4C)C2)c(OC)c1", "note": "(stereo unspecified)", "values": [{"measurement": "inhibition", "setting": "[1]", "value": 23.5, "unit": "%"}, {"measurement": "Selectivity ratio", "setting": "Homo sapiens", "value": 3.69}, {"measurement": "inhibition in vivo at 10 µmol/kg", "setting": "Mus musculus [5]", "value": 54.3, "unit": "%"}, {"measurement": "Activity", "setting": "[2]", "value": 86, "unit": "%"}, {"measurement": "Activity", "setting": "[3]", "value": 70.4, "unit": "%"}, {"measurement": "Activity", "setting": "[4]", "value": 74.3, "unit": "%"}, {"measurement": "Activity", "setting": "Mus musculus [6]", "value": "Non-toxic"}]}
{"molecule": "O=C1O[C@H]([C@@H](O)CO)C(O)=C1O", "values": [{"measurement": "Activity", "setting": "[2]", "value": 91.5, "unit": "%"}, {"measurement": "Activity", "setting": "[3]", "value": 52, "unit": "%"}, {"measurement": "Activity", "setting": "[4]", "value": 88.3, "unit": "%"}]}
{"molecule": "Cn1c2ccccc2c2cc(C3CC(c4ccc(Cl)c(Cl)c4)=NN3)ccc21", "note": "(stereo unspecified)", "values": [{"measurement": "inhibition", "setting": "[1]", "value": 12.2, "unit": "%"}, {"measurement": "Selectivity ratio", "setting": "Homo sapiens", "value": 1.34}, {"measurement": "Activity", "setting": "[2]", "value": 87.4, "unit": "%"}, {"measurement": "Activity", "setting": "[3]", "value": 61.4, "unit": "%"}, {"measurement": "Activity", "setting": "[4]", "value": 65.1, "unit": "%"}]}
